Assay results: ChEMBL document CHEMBL1212834, “Pyrido[2,3-b]pyrazines, discovery of TRPV1 antagonists with reduced potential for the formation of reactive metabolites” (Bioorg Med Chem Lett, 2010)
Active and inactive are the calls of the source. The rule behind the calls is not given here.

Columns and labels:
[1] = AUC (0 to 24 hrs) in dog at 1 mg/kg, po; format: ADME, organism-based, Canis lupus familiaris; set-up: time < 24 hr, dose 1 mg/kg, route oral; details: plasma
Outline: (§1)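 Oral PK at the dose in the line, given as a suspension in 0.5% methocel. […] Reported as mean ± error.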

[2] = Apparent permeability across MDCK cell membrane; format: ADME, cell-based, Canis lupus familiaris; details: dog
Outline: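 Permeability across MDCK cell monolayers, reported as Papp. Efflux ratio calculated as (B→A)/(A→B).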

[3] = Metabolic stability in rat liver microsomes assessed as compound remaining after 10 min; format: ADME, Microsome; details: read-out: Stability
[4] = Plasma concentration in rat complete Freund's adjuvant-induced inflammation model at 10 mg/kg, po QD for 3 consecutive days measured at 2 hrs post dose on day 1; format: ADME, organism-based; set-up: dose 10 mg/kg, route oral
Outline: (§2)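 CFA (200 µL) injected intraplantar into left hind paw; next day rats dosed orally once daily for three consecutive days (1, 3 or 10 mg/kg, suspension in 0.5% methocel). Separate cohort: plasma sampled each day 2 h after dosing.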

[5] = Clearance in rhesus monkey at 1 mg/kg, iv; format: ADME, organism-based, Macaca mulatta; set-up: dose 1 mg/kg, route intravenous; details: in vivo
Outline: (§3)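 IV PK at 1 mg/kg, given as a solution in 3:1 PEG300:water. Plasma half-life, clearance and volume of distribution derived.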

[6] = AUC (0 to 24 hrs) in rat at 10 mg/kg, po; format: ADME, organism-based; set-up: time < 24 hr, dose 10 mg/kg, route oral; details: plasma; outline: as §1
[7] = Clearance in rat at 1 mg/kg, iv; format: ADME, organism-based; set-up: dose 1 mg/kg, route intravenous; details: in vivo; outline: as §3
[8] = Plasma concentration in rat complete Freund's adjuvant-induced inflammation model at 1 mg/kg, po QD for 3 consecutive days measured at 2 hrs post dose on day 2; format: ADME, organism-based; set-up: dose 1 mg/kg, route oral; outline: as §2
[9] = Cmax in dog at 10 mg/kg, po; format: ADME, organism-based, Canis lupus familiaris; set-up: dose 10 mg/kg, route oral; details: in vivo; outline: as §1
Rattus norvegicus [10] = experiment: Antiinflammatory activity in Sprague-Dawley rat assessed as inhibition of carrageenan-induced thermal hyperalgesia at 1 mg/kg, po administered 3.5 hrs after carrageenan challenge measured after 5 hrs; format: functional
Outline: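 Rat carrageenan-induced thermal hyperalgesia. Dosed orally as a suspension in 0.5% methocel; % inhibition reported at each dose.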

[11] = Oral bioavailability in rat at 1 mg/kg; format: ADME, organism-based; details: in vivo
Outline: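 Oral bioavailability from a 1 mg/kg po dose (suspension in 0.5% methocel), compared against a 1 mg/kg iv dose (solution in 3:1 PEG300:water).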

Canis familiaris [12] = species on record: Canis familiaris; experiment: Cardiotoxicity in dog assessed as effect on ECG intervals at plasma concentration of up to 24 uM; format: toxicity, organism-based, Canis lupus familiaris
[13] = Volume of distribution in rhesus monkey at 1 mg/kg, iv; format: ADME, organism-based, Macaca mulatta; set-up: dose 1 mg/kg, route intravenous; details: in vivo
Outline: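 Intravenous dose of 1 mg/kg given as a solution in 3:1 PEG300:water to rat, dog or rhesus monkey. Plasma PK parameters (T1/2, clearance, Vd) derived.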

[14] = Plasma concentration in rat complete Freund's adjuvant-induced inflammation model at 3 mg/kg, po QD for 3 consecutive days measured at 2 hrs post dose on day 2; format: ADME, organism-based; set-up: dose 3 mg/kg, route oral; outline: as §2
[15] = target: T1, Amine oxidase [flavin-containing] A (Homo sapiens, UniProt P21397); experiment: Inhibition of MAOA
T1 sequence (P21397 whole entry): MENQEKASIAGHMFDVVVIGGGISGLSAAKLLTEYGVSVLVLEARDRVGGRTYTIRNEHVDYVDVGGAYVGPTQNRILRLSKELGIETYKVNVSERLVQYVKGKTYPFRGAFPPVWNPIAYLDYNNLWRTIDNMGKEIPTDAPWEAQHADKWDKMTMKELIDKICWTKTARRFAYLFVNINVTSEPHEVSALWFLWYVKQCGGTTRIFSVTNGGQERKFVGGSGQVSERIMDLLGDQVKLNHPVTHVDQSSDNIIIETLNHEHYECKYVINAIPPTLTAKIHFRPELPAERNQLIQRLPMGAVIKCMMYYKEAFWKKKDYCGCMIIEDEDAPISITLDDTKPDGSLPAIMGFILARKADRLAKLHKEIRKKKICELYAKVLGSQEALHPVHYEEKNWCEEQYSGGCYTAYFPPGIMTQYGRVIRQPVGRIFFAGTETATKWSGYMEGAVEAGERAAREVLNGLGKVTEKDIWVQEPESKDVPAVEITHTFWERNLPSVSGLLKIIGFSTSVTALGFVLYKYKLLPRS
Outline: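 Off-target panel of more than 160 receptors, ion channels, transporters and kinases, which included MAO.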

[16] = Ratio of drug level in brain to plasma in rat at 10 mg/kg, po; format: ADME, organism-based; set-up: dose 10 mg/kg, route oral; details: read-out: BPR
[17] = Cmax in rat at 10 mg/kg, po; format: ADME, organism-based; set-up: dose 10 mg/kg, route oral; details: in vivo; outline: as §1
Liver microsomes = experiment: Metabolic stability in human liver microsomes assessed per mg of protein after 1 hr
Rattus norvegicus [18] = experiment: Antiinflammatory activity in rat assessed as reversal of complete Freund's adjuvant-induced mechanical hyperalgesia at 1 to 10 mg/kg, po administered 1 day after complete Freund's adjuvant challenge QD for 3 consecutive days measured at 24 hrs post dose on day 2
Plasma = experiment: Covalent protein binding in rat assessed per mg of protein at 8.1 mg/kg, po after 2 to 24 hrs; details: in vivo
Canis familiaris [19] = species on record: Canis familiaris; experiment: Cardiotoxicity in dog assessed as effect on heart rate at plasma concentration of up to 24 uM; format: toxicity, organism-based, Canis lupus familiaris
[20] = AUC (0 to 24 hrs) in rat brain at 10 mg/kg, po; format: ADME, organism-based; set-up: time < 24 hr, dose 10 mg/kg, route oral
[21] = Half life in rat at 1 mg/kg, iv; format: ADME, organism-based; set-up: dose 1 mg/kg, route intravenous; details: in vivo; outline: as §3
[22] = target: Voltage-gated inwardly rectifying potassium channel KCNH2 (Homo sapiens, UniProt Q12809); experiment: Inhibition of human hERG
[23] = AUC (0 to 24 hrs) in rhesus monkey at 1 mg/kg, po; format: ADME, organism-based, Macaca mulatta; set-up: time < 24 hr, dose 1 mg/kg, route oral; details: plasma; outline: as §1
Rattus norvegicus [24] = experiment: Antiinflammatory activity in po dosed rat assessed as inhibition of complete Freund's adjuvant-induced hind paw edema administered 1 day after complete Freund's adjuvant challenge QD for 3 consecutive days measured at 2 hrs post dose on day 1; format: functional, organism-based
Outline: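 CFA 200 µL injected intraplantar into the left hind paw. From the next day, 1, 3 or 10 mg/kg po once daily for 3 days as a suspension in 0.5% methocel.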

Voltage-gated inwardly rectifying potassium channel KCNH2, sequence (Q12809 whole entry): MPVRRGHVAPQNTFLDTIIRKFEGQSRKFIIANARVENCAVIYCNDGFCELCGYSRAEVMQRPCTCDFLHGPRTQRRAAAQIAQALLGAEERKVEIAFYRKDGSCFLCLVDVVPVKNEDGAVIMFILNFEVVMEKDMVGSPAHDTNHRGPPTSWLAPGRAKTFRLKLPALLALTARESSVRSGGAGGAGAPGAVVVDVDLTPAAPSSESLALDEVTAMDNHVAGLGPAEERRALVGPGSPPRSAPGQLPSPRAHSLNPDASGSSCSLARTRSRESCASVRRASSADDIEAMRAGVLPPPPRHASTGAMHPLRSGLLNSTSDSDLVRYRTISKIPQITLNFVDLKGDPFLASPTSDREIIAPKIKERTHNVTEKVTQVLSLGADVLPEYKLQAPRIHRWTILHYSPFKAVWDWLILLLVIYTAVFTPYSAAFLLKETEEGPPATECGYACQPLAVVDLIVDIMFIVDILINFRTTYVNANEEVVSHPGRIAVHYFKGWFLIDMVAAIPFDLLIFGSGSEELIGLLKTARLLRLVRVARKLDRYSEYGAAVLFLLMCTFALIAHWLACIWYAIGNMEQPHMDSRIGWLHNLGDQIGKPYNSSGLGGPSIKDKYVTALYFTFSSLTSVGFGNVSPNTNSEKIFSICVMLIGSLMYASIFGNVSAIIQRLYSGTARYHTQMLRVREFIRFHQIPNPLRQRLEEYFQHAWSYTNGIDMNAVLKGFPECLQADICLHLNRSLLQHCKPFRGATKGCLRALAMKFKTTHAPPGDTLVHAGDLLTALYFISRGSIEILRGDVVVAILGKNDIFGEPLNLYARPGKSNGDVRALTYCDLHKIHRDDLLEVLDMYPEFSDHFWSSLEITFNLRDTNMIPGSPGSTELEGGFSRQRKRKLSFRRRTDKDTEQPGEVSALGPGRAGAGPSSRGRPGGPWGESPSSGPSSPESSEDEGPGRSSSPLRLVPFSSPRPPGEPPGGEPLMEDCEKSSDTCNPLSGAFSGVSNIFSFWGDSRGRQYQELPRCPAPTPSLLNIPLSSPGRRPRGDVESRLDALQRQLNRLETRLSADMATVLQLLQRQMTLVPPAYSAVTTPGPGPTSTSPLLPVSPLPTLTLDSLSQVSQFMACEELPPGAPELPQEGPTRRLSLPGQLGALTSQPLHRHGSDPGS

AUC(0-t) at 24 h [1]: 2.7 µM·h
Papp [2]: 34 ×10⁻⁶ cm/s
remaining at 10 min [3]: 100%
concentration at 2 h [4]: 2430 nM
clearance [5]: 2.8 mL/min/kg
AUC(0-t) at 24 h [6]: 29.9 µM·h
clearance [7]: 25 mL/min/kg
concentration at 2 h [8]: 360 nM
Cmax [9]: 5200 nM
bioavailability [11]: 103%
Vd [13]: 1 L/kg
concentration at 2 h [14]: 1100 nM
IC50 [15]: 2.4 µM
Kp [16]: 0.1
Cmax [17]: 2100 nM
Stability (Liver microsomes): 8 pmol
covalent protein binding (Plasma): < 10 pmol/mg
AUC(0-t) at 24 h [20]: 3.4 µM·h
half-life [21]: 2.3 h
AUC(0-t) at 24 h [23]: 4.9 µM·h
Compound: NC(=O)c1cnc(-c2cnc3c(Nc4ccc(C(F)(F)F)cn4)ccnc3n2)c(C(F)(F)F)c1
inhibition in vivo at 1 mg/kg (Rattus norvegicus [10]): 49%
Activity (Canis familiaris [12]): Non-toxic
inhibition (Rattus norvegicus [18]): Active
Activity (Canis familiaris [19]): Non-toxic
IC50 [22]: 5.9 µM
Activity (Rattus norvegicus [24]): Dose-dependent effect
